Experiments:
L02 = test: Antiproliferative activity against human LO2 cells after 72 hrs by MTT assay; type: cell-based; conditions: L02, 72 h
In short: (§1)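 MTT assay with 72 h exposure to graded concentrations in triplicate. MTT solution then DMSO were added, followed by 10 min at room temperature, with absorbance read at 490 nm. IC50 is reported as the mean of three independent experiments. 5-FU served as positive control.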

[1] = Selectivity index, ratio of IC50 for human LO2 cells to IC50 for human Bel7402 cells; type: toxicity; conditions: LO2 cells versus Bel7402 cells, read-out: Ratio IC50
In short: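 SI was calculated as IC50 in L-02 normal liver cells divided by IC50 in Bel-7402 cells, both from the 72 h MTT assay.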

Bel7402/5-FU = test: Antiproliferative activity against human Bel7402/5-FU cells after 72 hrs by MTT assay; type: functional, cell-based; in short: as §1
Bel-7402 = test: Antiproliferative activity against human Bel7402 cells after 72 hrs by MTT assay; type: functional, cell-based; conditions: Bel-7402, 72 h; in short: as §1
HL-60 = test: Antiproliferative activity against human HL60 cells after 72 hrs by MTT assay; type: functional, cell-based; conditions: HL-60, 72 h; in short: as §1
PC-3 = test: Antiproliferative activity against human PC3 cells after 72 hrs by MTT assay; type: functional, cell-based; conditions: PC-3, 72 h; in short: as §1

SMILES	IC50 (L02)	selectivity ratio [1]	IC50 (Bel7402/5-FU)	IC50 (Bel-7402)	IC50 (HL-60)	IC50 (PC-3)
C=C1C(=O)[C@]23[C@H](O)[C@H]1CC[C@H]2[C@@]12CO[C@]3(O)[C@@H](O)[C@@H]1C(C)(C)CC[C@@H]2O [ORIDONIN]	18.9 µM	2.6	10.5 µM	7.36 µM	14.3 µM	11 µM
C=C1C(=O)[C@@]23C(=O)O[C@H]4CCC(C)(C)[C@H]5C(=O)OC[C@@]45[C@@H]2CC[C@@H]1[C@H]3OC(=O)CCC(=O)N[C@@H](Cc1ccc(N(CCCl)CCCl)cc1)C(=O)OC	> 100 µM		12.8 µM	6.5 µM	18.5 µM	> 100 µM
C=C1C(=O)[C@@]23C(=O)O[C@H]4CCC(C)(C)[C@H]5[C@H](O)OC[C@@]45[C@@H]2CC[C@@H]1[C@H]3OC(=O)CCCc1ccc(N(CCCl)CCCl)cc1	69.9 µM	33.6	8.49 µM	2.08 µM	6.35 µM	7.32 µM

Reference: ChEMBL document CHEMBL4229335 (Eur J Med Chem, 2018)
